According to ChEMBL document CHEMBL4689842, “EUbOPEN Chemogenomics Library wave 1” (2021):

Tested on: U2OS
Assay: Multiplex assay against U2OS
Assay type: toxicity, cell-based
Settings: human
In short: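 Live cells were stained at seeding with Hoechst33342, BioTracker Green Microtubule Cytoskeleton Dye, MitoTracker Red and Annexin V Alexa Fluor 680. Following compound addition, they were imaged on a CQ1 microscope at 37°C and 5% CO2 and gated by CellPathfinder machine learning into Hoechst high-intensity objects or normal cells, with normal cells split into healthy, pyknosed or fragmented nuclei and pyknosed cells into mitotic or apoptotic. Tubulin, mitochondrial-mass and membrane-permeability phenotypes are per cents of healthy-nucleus cells.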

[1] = 12 h, 1 µM, compound concentration 1 uM, replicate 1
[2] = 12 h, 1 µM, compound concentration 1 uM, replicate 2
[3] = 12 h, 10 µM, compound concentration 10 uM, replicate 1
[4] = 12 h, 10 µM, compound concentration 10 uM, replicate 2
[5] = 24 h, 1 µM, compound concentration 1 uM, replicate 1
[6] = 24 h, 1 µM, compound concentration 1 uM, replicate 2
[7] = 24 h, 10 µM, compound concentration 10 uM, replicate 1
[8] = 24 h, 10 µM, compound concentration 10 uM, replicate 2
[9] = 48 h, 1 µM, compound concentration 1 uM, replicate 1
[10] = 48 h, 1 µM, compound concentration 1 uM, replicate 2
[11] = 48 h, 10 µM, compound concentration 10 uM, replicate 1
[12] = 48 h, 10 µM, compound concentration 10 uM, replicate 2

C=CC(=O)Nc1cc2c(Nc3ccc(F)c(Cl)c3)ncnc2cc1OCCCN1CCOCC1.Cl.Cl [CANERTINIB DIHYDROCHLORIDE]
Population Apoptotic (%) [1]: 91% | Population Fragmented Nuclei (%) [1]: 16% | Population Healthy Nuclei (%) [1]: 0% | Population Hoechst High Intensity Objects (%) [1]: 5% | Population Membrane Permeable-Phenotype (%) [1]: 0% | Population Mitochondria Different-Phenotype (%) [1]: 100% | Population Mitotic Cells (%) [1]: 8% | Population Normal (%) [1]: 94% | Population Pyknosed Nuclei (%) [1]: 83% | Population Tubulin-Different-Phenotype (%) [1]: 100% | Total Cell Count [1]: 137 | Population Apoptotic (%) [2]: 95% | Population Fragmented Nuclei (%) [2]: 10% | Population Healthy Nuclei (%) [2]: 4% | Population Hoechst High Intensity Objects (%) [2]: 20% | Population Membrane Permeable-Phenotype (%) [2]: 100% | Population Mitotic Cells (%) [2]: 5% | Population Normal (%) [2]: 79% | Population Pyknosed Nuclei (%) [2]: 85% | Total Cell Count [2]: 88 | Population Apoptotic (%) [3]: 22% | Population Fragmented Nuclei (%) [3]: 5% | Population Healthy Nuclei (%) [3]: 87% | Population Hoechst High Intensity Objects (%) [3]: 2% | Population Membrane Permeable-Phenotype (%) [3]: 38% | Population Mitochondria Different-Phenotype (%) [3]: 11% | Population Mitotic Cells (%) [3]: 77% | Population Normal (%) [3]: 97% | Population Pyknosed Nuclei (%) [3]: 6% | Population Tubulin-Different-Phenotype (%) [3]: 17% | Total Cell Count [3]: 142 | Population Apoptotic (%) [4]: 33% | Population Fragmented Nuclei (%) [4]: 12% | Population Healthy Nuclei (%) [4]: 81% | Population Hoechst High Intensity Objects (%) [4]: 10% | Population Membrane Permeable-Phenotype (%) [4]: 24% | Population Mitochondria Different-Phenotype (%) [4]: 22% | Population Mitotic Cells (%) [4]: 66% | Population Normal (%) [4]: 89% | Population Pyknosed Nuclei (%) [4]: 5% | Population Tubulin-Different-Phenotype (%) [4]: 14% | Total Cell Count [4]: 122 | Population Apoptotic (%) [5]: 99% | Population Fragmented Nuclei (%) [5]: 8% | Population Healthy Nuclei (%) [5]: 4% | Population Hoechst High Intensity Objects (%) [5]: 13% | Population Membrane Permeable-Phenotype (%) [5]: 100% | Population Mitochondria Different-Phenotype (%) [5]: 100% | Population Mitotic Cells (%) [5]: 0% | Population Normal (%) [5]: 86% | Population Pyknosed Nuclei (%) [5]: 87% | Population Tubulin-Different-Phenotype (%) [5]: 100% | Total Cell Count [5]: 137 | Population Apoptotic (%) [6]: 100% | Population Fragmented Nuclei (%) [6]: 14% | Population Healthy Nuclei (%) [6]: 5% | Population Hoechst High Intensity Objects (%) [6]: 21% | Population Normal (%) [6]: 78% | Population Pyknosed Nuclei (%) [6]: 79% | Total Cell Count [6]: 85 | Population Apoptotic (%) [7]: 70% | Population Fragmented Nuclei (%) [7]: 5% | Population Hoechst High Intensity Objects (%) [7]: 3% | Population Mitochondria Different-Phenotype (%) [7]: 11% | Population Mitotic Cells (%) [7]: 29% | Population Normal (%) [7]: 96% | Population Pyknosed Nuclei (%) [7]: 9% | Population Tubulin-Different-Phenotype (%) [7]: 9% | Total Cell Count [7]: 186 | Population Apoptotic (%) [8]: 42% | Population Fragmented Nuclei (%) [8]: 9% | Population Healthy Nuclei (%) [8]: 84% | Population Hoechst High Intensity Objects (%) [8]: 8% | Population Membrane Permeable-Phenotype (%) [8]: 20% | Population Mitochondria Different-Phenotype (%) [8]: 23% | Population Mitotic Cells (%) [8]: 57% | Population Normal (%) [8]: 91% | Population Pyknosed Nuclei (%) [8]: 5% | Population Tubulin-Different-Phenotype (%) [8]: 19% | Total Cell Count [8]: 135

CN(C)C(=O)N[C@H]1CC[C@H](CCN2CCN(c3cccc(Cl)c3Cl)CC2)CC1.Cl [CARIPRAZINE HYDROCHLORIDE]
Population Apoptotic (%) [1]: 20% | Population Fragmented Nuclei (%) [1]: 14% | Population Healthy Nuclei (%) [1]: 79% | Population Hoechst High Intensity Objects (%) [1]: 8% | Population Membrane Permeable-Phenotype (%) [1]: 4% | Population Mitotic Cells (%) [1]: 80% | Population Normal (%) [1]: 91% | Population Pyknosed Nuclei (%) [1]: 6% | Population Tubulin-Different-Phenotype (%) [1]: 14% | Total Cell Count [1]: 84 | Population Apoptotic (%) [2]: 60% | Population Fragmented Nuclei (%) [2]: 7% | Population Healthy Nuclei (%) [2]: 84% | Population Hoechst High Intensity Objects (%) [2]: 6% | Population Membrane Permeable-Phenotype (%) [2]: 6% | Population Mitochondria Different-Phenotype (%) [2]: 29% | Population Mitotic Cells (%) [2]: 40% | Population Normal (%) [2]: 93% | Population Pyknosed Nuclei (%) [2]: 8% | Population Tubulin-Different-Phenotype (%) [2]: 22% | Total Cell Count [2]: 61 | Population Apoptotic (%) [3]: 50% | Population Fragmented Nuclei (%) [3]: 15% | Population Healthy Nuclei (%) [3]: 59% | Population Hoechst High Intensity Objects (%) [3]: 8% | Population Membrane Permeable-Phenotype (%) [3]: 14% | Population Mitochondria Different-Phenotype (%) [3]: 97% | Population Mitotic Cells (%) [3]: 50% | Population Normal (%) [3]: 91% | Population Tubulin-Different-Phenotype (%) [3]: 100% | Total Cell Count [3]: 78 | Population Apoptotic (%) [4]: 36% | Population Fragmented Nuclei (%) [4]: 17% | Population Healthy Nuclei (%) [4]: 57% | Population Hoechst High Intensity Objects (%) [4]: 3% | Population Membrane Permeable-Phenotype (%) [4]: 47% | Population Mitochondria Different-Phenotype (%) [4]: 95% | Population Mitotic Cells (%) [4]: 63% | Population Normal (%) [4]: 96% | Population Pyknosed Nuclei (%) [4]: 25% | Population Tubulin-Different-Phenotype (%) [4]: 95% | Total Cell Count [4]: 79 | Population Apoptotic (%) [5]: 41% | Population Fragmented Nuclei (%) [5]: 13% | Population Healthy Nuclei (%) [5]: 73% | Population Hoechst High Intensity Objects (%) [5]: 9% | Population Membrane Permeable-Phenotype (%) [5]: 4% | Population Mitochondria Different-Phenotype (%) [5]: 17% | Population Mitotic Cells (%) [5]: 58% | Population Normal (%) [5]: 90% | Population Pyknosed Nuclei (%) [5]: 13% | Population Tubulin-Different-Phenotype (%) [5]: 8% | Total Cell Count [5]: 102 | Population Apoptotic (%) [6]: 66% | Population Fragmented Nuclei (%) [6]: 6% | Population Healthy Nuclei (%) [6]: 84% | Population Hoechst High Intensity Objects (%) [6]: 4% | Population Membrane Permeable-Phenotype (%) [6]: 7% | Population Mitochondria Different-Phenotype (%) [6]: 22% | Population Mitotic Cells (%) [6]: 33% | Population Normal (%) [6]: 95% | Population Pyknosed Nuclei (%) [6]: 9% | Population Tubulin-Different-Phenotype (%) [6]: 14% | Total Cell Count [6]: 67 | Population Apoptotic (%) [7]: 57% | Population Fragmented Nuclei (%) [7]: 13% | Population Healthy Nuclei (%) [7]: 57% | Population Hoechst High Intensity Objects (%) [7]: 13% | Population Membrane Permeable-Phenotype (%) [7]: 28% | Population Mitochondria Different-Phenotype (%) [7]: 97% | Population Mitotic Cells (%) [7]: 42% | Population Normal (%) [7]: 86% | Population Pyknosed Nuclei (%) [7]: 28% | Total Cell Count [7]: 84 | Population Apoptotic (%) [8]: 94% | Population Fragmented Nuclei (%) [8]: 23% | Population Healthy Nuclei (%) [8]: 55% | Population Hoechst High Intensity Objects (%) [8]: 3% | Population Membrane Permeable-Phenotype (%) [8]: 42% | Population Mitochondria Different-Phenotype (%) [8]: 95% | Population Mitotic Cells (%) [8]: 5% | Population Normal (%) [8]: 96% | Population Pyknosed Nuclei (%) [8]: 20% | Population Tubulin-Different-Phenotype (%) [8]: 95% | Total Cell Count [8]: 87 | Population Apoptotic (%) [9]: 27% | Population Fragmented Nuclei (%) [9]: 9% | Population Hoechst High Intensity Objects (%) [9]: 6% | Population Membrane Permeable-Phenotype (%) [9]: 0% | Population Mitochondria Different-Phenotype (%) [9]: 12% | Population Mitotic Cells (%) [9]: 72% | Population Normal (%) [9]: 93% | Population Pyknosed Nuclei (%) [9]: 8% | Population Tubulin-Different-Phenotype (%) [9]: 7% | Total Cell Count [9]: 140 | Population Apoptotic (%) [10]: 50% | Population Fragmented Nuclei (%) [10]: 6% | Population Healthy Nuclei (%) [10]: 82% | Population Hoechst High Intensity Objects (%) [10]: 2% | Population Membrane Permeable-Phenotype (%) [10]: 9% | Population Mitochondria Different-Phenotype (%) [10]: 15% | Population Mitotic Cells (%) [10]: 50% | Population Normal (%) [10]: 97% | Population Pyknosed Nuclei (%) [10]: 10% | Population Tubulin-Different-Phenotype (%) [10]: 13% | Total Cell Count [10]: 94 | Population Apoptotic (%) [11]: 79% | Population Fragmented Nuclei (%) [11]: 12% | Population Healthy Nuclei (%) [11]: 59% | Population Hoechst High Intensity Objects (%) [11]: 13% | Population Membrane Permeable-Phenotype (%) [11]: 26% | Population Mitochondria Different-Phenotype (%) [11]: 96% | Population Mitotic Cells (%) [11]: 20% | Population Normal (%) [11]: 86% | Population Pyknosed Nuclei (%) [11]: 27% | Population Tubulin-Different-Phenotype (%) [11]: 96% | Total Cell Count [11]: 101 | Population Apoptotic (%) [12]: 70% | Population Fragmented Nuclei (%) [12]: 20% | Population Healthy Nuclei (%) [12]: 53% | Population Hoechst High Intensity Objects (%) [12]: 2% | Population Membrane Permeable-Phenotype (%) [12]: 42% | Population Mitochondria Different-Phenotype (%) [12]: 89% | Population Mitotic Cells (%) [12]: 29% | Population Normal (%) [12]: 97% | Population Pyknosed Nuclei (%) [12]: 25% | Population Tubulin-Different-Phenotype (%) [12]: 82% | Total Cell Count [12]: 108
